Source: article PMC4179762 (Drug Design, Development and Therapy, 2014)

Key:
hH3R [1] = target: T1, hH3R (Homo sapiens, UniProt Q9Y5N1); experiment: hH3R radioligand competition binding assay
Summary of the method: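 HEK-293 membranes stably expressing hH3R, sonicated at 4°C, in 12.5 mM MgCl2/100 mM NaCl/75 mM Tris-HCl pH 7.4; 20–25 μg/well. […] Unlabeled histamine defined non-specific binding. PEI-treated GF/B filtration, scintillation counting, nonlinear fit; Ki by Cheng–Prusoff.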

hH3R [2] = target: T1, hH3R; experiment: Metric analyses; conditions: LELP=clogP/LE
hH4R [3] = target: T2, hH4R (Homo sapiens, UniProt Q9H3N8); experiment: Metric analyses; conditions: LELP=clogP/LE
hH3R [4] = target: T1, hH3R; experiment: hH3R saturation binding experiments with [3H]Nα-methylhistamine
hH4R [5] = target: T2, hH4R; experiment: hH4R radioligand competition binding assay; conditions: compared to compound 3
Summary of the method: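 Sf9 membranes co-expressing hH4R with Gαi2 and Gβ1γ2, pelleted (16,000 g, 10 min, 4°C) into 12.5 mM MgCl2/1 mM EDTA/75 mM Tris-HCl pH 7.4; 35 μg/well. Incubated 60 min, 25°C, shaking, with 10 nM [3H]histamine and seven test concentrations (0.1 nM–100 μM), triplicate. Non-specific binding with 100 μM histamine. PEI-treated GF/B filtration, scintillation counting; Ki by Cheng–Prusoff.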

T1 sequence (Q9Y5N1 whole entry): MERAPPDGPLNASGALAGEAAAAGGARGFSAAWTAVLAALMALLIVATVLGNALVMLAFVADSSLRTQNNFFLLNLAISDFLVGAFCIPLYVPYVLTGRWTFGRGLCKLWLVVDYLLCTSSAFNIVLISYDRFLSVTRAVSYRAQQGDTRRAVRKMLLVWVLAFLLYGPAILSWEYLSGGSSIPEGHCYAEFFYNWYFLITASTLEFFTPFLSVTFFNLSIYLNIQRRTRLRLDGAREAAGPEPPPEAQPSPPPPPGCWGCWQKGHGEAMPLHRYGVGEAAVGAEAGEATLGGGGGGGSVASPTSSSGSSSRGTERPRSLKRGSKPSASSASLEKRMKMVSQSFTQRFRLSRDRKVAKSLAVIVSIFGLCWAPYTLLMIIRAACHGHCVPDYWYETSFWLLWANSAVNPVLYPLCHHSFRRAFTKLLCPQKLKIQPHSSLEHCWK
T2 sequence (Q9H3N8 whole entry): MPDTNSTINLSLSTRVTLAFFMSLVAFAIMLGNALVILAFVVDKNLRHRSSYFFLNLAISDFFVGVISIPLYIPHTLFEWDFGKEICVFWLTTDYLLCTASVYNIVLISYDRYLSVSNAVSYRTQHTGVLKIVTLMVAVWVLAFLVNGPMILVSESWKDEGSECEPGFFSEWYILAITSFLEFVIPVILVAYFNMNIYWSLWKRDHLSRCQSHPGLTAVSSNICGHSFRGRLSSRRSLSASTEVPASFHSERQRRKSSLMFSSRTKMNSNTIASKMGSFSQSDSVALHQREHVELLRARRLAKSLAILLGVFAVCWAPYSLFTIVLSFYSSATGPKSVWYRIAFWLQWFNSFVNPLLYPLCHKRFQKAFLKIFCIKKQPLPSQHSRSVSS

Row | Compound | LELP (hH3R) (hH3R [2]) | LELP (hH4R) (hH4R [3]) | other results
1 | c1ccc(CNc2ccnc(Nc3ccc(OCCCN4CCCCC4)cc3)n2)cc1 [Compound 5, N^4-benzyl-N^2-(4-(3-(piperidin-1-yl)propoxy)phenyl)pyrimidin-2,4-diamine] | 12.79 | 23.57 | Ratio hH4R/hH3R (hH3R [1]; receptor subtype selectivity, Ki hH4R / Ki hH3R): more than 6,500
2 | [3H]CNCCc1cnc[nH]1 [[^3H] N^α-MeHA, [^3H]N^α-methylhistamine] |  |  | pKd of radioligand at hH3R (hH3R [4]; HEK-293 membranes): 8.53±0.01
3 | 6-(4-methylpiperazin-1-yl)-N-(4-(3-(piperidin-1-yl)propoxy)benzyl)pyrimidin-2,4-diamine [Compound 4] |  | 13.11 | fold higher affinity for hH4Rs (hH4R [5]): 3 ×; fold weaker affinity for hH3Rs (hH3R [1]; compared to compound 3): ~5 ×
4 | CN1CCN(c2cc(Nc3ccc(OCCCN4CCCCC4)cc3)nc(N)n2)CC1 [Compound 3, 6-(4-methylpiperazin-1-yl)-N^4-(4-(3-(piperidin-1-yl)propoxy)phenyl)pyrimidin-2,4-diamine] |  | 15.17 | fold increased affinity for hH3R (hH3R [1]; vs compound 2): 49 ×
5 | CNCCc1cnc[nH]1 [[^3H] N^α-MeHA, [^3H]N^α-methylhistamine] |  |  | Kd (hH3R [4]; read-out: Kd value of radioligand at hH3R, HEK-293 membranes): 2.98 nM
6 | CN1CCN(CCCOc2ccc(Nc3nccc(NCc4ccccc4)n3)cc2)CC1 [Compound 6, N^4-benzyl-N^2-(4-(3-(4-methylpiperazin-1-yl)propoxy)phenyl)pyrimidin-2,4-diamine] | 13.55 | 17.82 | 
